Active and inactive are the calls of the source. No cut-off for these calls is given here.
Legend:
[1] = molecular target: T1, Protein deacetylase HDAC6 (Homo sapiens) (UniProt Q9UBN7); experiment: Inhibition of HDAC6 in human SH-SY5Y cells assessed as increase in acetylation of alpha-tubulin at 0.1 to 1 uM after 24 hrs by Western blot analysis; type: cell-based
T1 sequence (whole entry): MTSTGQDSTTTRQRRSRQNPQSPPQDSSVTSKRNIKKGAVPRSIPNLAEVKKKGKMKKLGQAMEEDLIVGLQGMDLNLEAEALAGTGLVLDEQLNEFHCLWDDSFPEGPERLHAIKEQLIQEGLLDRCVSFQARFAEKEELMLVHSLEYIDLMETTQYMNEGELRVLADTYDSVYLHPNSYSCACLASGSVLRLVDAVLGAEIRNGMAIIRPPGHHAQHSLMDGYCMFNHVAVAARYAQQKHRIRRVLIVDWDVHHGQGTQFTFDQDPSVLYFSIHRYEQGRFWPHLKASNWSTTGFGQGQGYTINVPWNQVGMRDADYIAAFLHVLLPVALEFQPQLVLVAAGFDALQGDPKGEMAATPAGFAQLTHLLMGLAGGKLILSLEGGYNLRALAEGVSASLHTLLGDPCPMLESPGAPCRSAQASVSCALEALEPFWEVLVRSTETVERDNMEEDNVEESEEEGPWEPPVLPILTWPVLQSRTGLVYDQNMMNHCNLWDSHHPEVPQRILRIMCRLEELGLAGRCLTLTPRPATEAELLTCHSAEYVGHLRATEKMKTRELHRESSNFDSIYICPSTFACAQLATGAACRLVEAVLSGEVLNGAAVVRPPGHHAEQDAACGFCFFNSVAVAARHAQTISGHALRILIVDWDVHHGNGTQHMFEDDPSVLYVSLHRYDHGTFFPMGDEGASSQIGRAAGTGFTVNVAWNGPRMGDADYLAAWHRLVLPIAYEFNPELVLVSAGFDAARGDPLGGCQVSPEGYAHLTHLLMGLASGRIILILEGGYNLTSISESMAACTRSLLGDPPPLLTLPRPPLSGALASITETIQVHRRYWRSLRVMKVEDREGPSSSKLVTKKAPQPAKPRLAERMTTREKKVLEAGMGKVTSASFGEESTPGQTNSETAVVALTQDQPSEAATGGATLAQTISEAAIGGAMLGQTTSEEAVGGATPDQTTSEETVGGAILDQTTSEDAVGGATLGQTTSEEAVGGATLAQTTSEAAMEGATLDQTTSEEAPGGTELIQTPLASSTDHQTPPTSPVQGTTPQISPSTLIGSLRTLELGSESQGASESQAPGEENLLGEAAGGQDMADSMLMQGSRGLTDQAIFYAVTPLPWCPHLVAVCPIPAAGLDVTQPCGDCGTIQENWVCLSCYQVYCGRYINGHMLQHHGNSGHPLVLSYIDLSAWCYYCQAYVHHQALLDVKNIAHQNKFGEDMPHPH
Procedure, shortened: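 SH-SY5Y cells in MEM with 10% FBS at 37 °C, 5% CO2, treated 24 h at 0.1–1 µM. Lysates in HEPES/Triton buffer; 20 µg protein run on SDS-PAGE and immunoblotted for acetyl-α-tubulin, α-tubulin, acetyl-histone H3 and histone H3 with ECL detection.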

[2] = Drug uptake in Sprague-Dawley rat brain at 50 mg/kg, po after 3 hrs by HPLC-MS/MS analysis; type: ADME, organism-based; conditions: read-out: Drug uptake
[3] = molecular target: T1, Protein deacetylase HDAC6 (Homo sapiens); experiment: Inhibition of HDAC6 in human SH-SY5Y cells transfected with pCAX FLAG APP and pRK5-EGFP-Tau P301L plasmids assessed as reduction in Tau P301L mutant level in cytosol at 1 uM after 24 hrs by Western blot analysis; type: cell-based
Procedure, shortened: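 Cotransfected SH-SY5Y cells (1 × 10^7) treated 24 h at 1 µM, lysed in sucrose/HEPES pH 7.2 buffer; 190,000 g supernatant = cytosol. Pellet treated with 5 µM nocodazole, re-spun; residual pellet extracted with sodium carbonate pH 11.5 and washed in 1% SDS to give aggregate fraction. Equal protein by SDS-PAGE immunoblot.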

COc1ccc(C(=O)c2ccc3c(ccn3Cc3ccc(C(=O)NO)cc3)c2)cc1
inhibition [1]: Active | concentration at 3 h [2]: 6.3 ng/g | inhibition [3]: Active
